Runt-SMMHC FRET: inhibitors of human RUNX1 Runt domain binding to CBFb-SMMHC; Cerulean-Runt/Venus-CBFb-SMMHC FRET ratio 530/480, 1 h; inhibition, % at 20 µM; 0.74% of 220,000 active; AID 1434;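 active = mean inhibition across duplicate retests at 20 µM reaching about 50%, limit read from the data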;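 also: 0% = DMSO wells and 100% = wells with excess untagged CBFb-SMMHC; inhibitors lower the FRET ratio by blocking Runt binding to CBFb-SMMHC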
Hck Nef HTS: human Hck-Nef kinase inhibition. inhibition, % at 20 µM. P08631. Recombinant Hck-YEEI plus Nef, Z-Lyte FRET kinase assay. 0.68% of 220,000 active;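 active = Hck-Nef kinase inhibition above about 50%, limit read from the data; inactive = inhibition below that limit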;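 also: 0% = DMSO with Hck plus Nef and 100% = Hck alone without Nef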
Target sequence (P08631 whole entry, looked up): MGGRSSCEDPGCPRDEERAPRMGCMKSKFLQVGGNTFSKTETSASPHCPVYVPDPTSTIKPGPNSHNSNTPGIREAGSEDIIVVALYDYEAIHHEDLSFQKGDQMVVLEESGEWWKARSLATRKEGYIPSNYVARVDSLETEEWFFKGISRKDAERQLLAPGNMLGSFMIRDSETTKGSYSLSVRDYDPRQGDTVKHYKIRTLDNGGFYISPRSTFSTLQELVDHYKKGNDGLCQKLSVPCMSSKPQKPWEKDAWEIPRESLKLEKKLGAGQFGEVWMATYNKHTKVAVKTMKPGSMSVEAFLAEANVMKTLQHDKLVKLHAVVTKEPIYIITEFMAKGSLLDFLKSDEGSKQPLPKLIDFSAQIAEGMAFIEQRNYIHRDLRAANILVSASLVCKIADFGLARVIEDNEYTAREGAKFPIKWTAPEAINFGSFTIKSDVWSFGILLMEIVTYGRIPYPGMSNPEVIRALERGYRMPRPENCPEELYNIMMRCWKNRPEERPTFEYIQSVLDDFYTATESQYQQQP
TbHK1 inh: T. brucei hexokinase 1 inhibition | AID 1430 | recombinant TbHK1, G6PDH-coupled NADH A340 | inhibition, % at 10 µM | 0.11% of 220,000 active;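 active = inhibition of 50% or more in the single-dose primary screen; inactive = inhibition below 50%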
RanGTP-Impb inh: disruptors of Ran-importin-beta complex formation – biochemical, FRET, CFP-Ran, YFP-importin-beta, homogeneous, primary screen; 1.1% of 300,000 active; AID 2216; cell-free CFP-Ran/YFP-importin-beta FRET ratio; inhibition, % (test concentration not listed);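 active = more than half of the replicate wells show a fall in the fluorescence ratio signal beyond about 16%, limit read from the data, passing the limit was not always enough; inconclusive = exactly half of the replicate wells pass the set limit; inactive = fewer than half of replicates pass the limit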;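 also: 0% = DMSO wells and 100% = Ran loaded with GDP instead of GTP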
14-3-3 Bad inh: disrupts binding of bovine 14-3-3 zeta to phospho-Bad peptide | inhibition, % at 21.7 µM | P63103 | 0.71% of 220,000 active | AID 781 | TR-FRET 14-3-3zeta/Dy647-pBad peptide displacement, 1 h;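 active = inhibition above about 70%, limit read from the data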;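 also: 0% = full 14-3-3 plus peptide FRET controls and 100% = background without 14-3-3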
Target sequence (P63103 whole entry, looked up): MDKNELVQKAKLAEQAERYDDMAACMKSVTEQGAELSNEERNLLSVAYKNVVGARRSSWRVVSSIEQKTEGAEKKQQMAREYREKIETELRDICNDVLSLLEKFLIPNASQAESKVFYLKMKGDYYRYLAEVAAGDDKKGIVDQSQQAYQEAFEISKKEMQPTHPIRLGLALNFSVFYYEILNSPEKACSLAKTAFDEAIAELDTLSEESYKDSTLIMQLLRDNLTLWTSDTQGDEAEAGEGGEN
Runt-CBFb FRET: inhibitors of human RUNX1 Runt domain binding to CBFb; inhibition, % at 20 µM; Cerulean-Runt/Venus-CBFb FRET ratio 530/480, 1 h; 0.46% of 220,000 active; Q01196+Q13951;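 active = inhibition over about 50% at 20 µM in the single-dose screen, limit read from the data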;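 also: 0% = DMSO wells and 100% = excess unlabeled CBFb competitor control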
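test system = Cerulean-Runt domain fusion protein, energy donor | probe or stimulus = Venus-CBFb binding partner, 100 nM | incubation = two 1 h room-temperature incubations shielded from light | detection = fluorescence energy transfer, 422 nm excitation, 530/480 nm emission | measure = loss of energy transfer signal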
YIC FRET counter: counter-screen for RanGTP-importin-beta inhibitors: YIC FRET probe | 40% of 1,000 active | Purified YIC probe, intramolecular FRET ratio YFP/CFP | shares compounds with RanGTP-Impb inh | IC50, µM;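 active = fitted half-maximal inhibitory concentration no more than tenfold above the top dose tested; inconclusive = flat fit with 30 to 70% activity, or poor fit; inactive = half-maximal concentration beyond tenfold above the top dose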
Hck-Nef confirm: confirmation of Hck-Nef kinase inhibitors; shares compounds with Hck Nef HTS; calls only at 10 µM; 28% of 1,300 active; Recombinant Hck-YEEI:Nef, Z-Lyte FRET kinase assay;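 active = average inhibition of at least 50%, with Z-scores no higher than 3 in both the phospho-tyrosine peptide and fluorescence counterscreens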
* marks the source's active call; other numbers are inactive results; i = inactive; ? = inconclusive; / = no result given; + = active, no number. This is a sample that favours compounds with a hit; in the whole collection about 2.2% have one here.

SMILES | Runt-SMMHC FRET | Hck Nef HTS | TbHK1 inh | RanGTP-Impb inh | 14-3-3 Bad inh | Runt-CBFb FRET | YIC FRET counter | others
CC1CCCN(c2nc3ccccc3nc2C(C#N)S(=O)(=O)c2cccs2)C1 (stereo not given) | -0.1 | -1.9 | -2.2 | ? | 57.7 | 14.7 | /
CCOC(=O)c1cncc(C(=O)O)c1 | -4.7 | -1.1 | 6.6 | 2.1 | 32.5 | -2.6 | /
O=[N+]([O-])c1ccc(S(=O)(=O)Nc2nnc(C3CCCCC3)s2)cc1 | / | / | / | 19.7* | / | / | >50
CCOc1ccc(-n2c(N)c(C(=O)NCc3ccco3)c3nc4ccccc4nc32)cc1 | 86.0* | 52.9* | -16.9 | 25.1* | -4.8 | 34.7 | 20.8* | Hck-Nef confirm=i
CN(Cc1ccccc1F)C(=O)CN1c2cccc3cccc(c23)S1(=O)=O | / | / | / | -3.0 | / | / | /
O=C(O)CCC(=O)N1CCN(c2nc(-c3ccccc3)c3ccccc3n2)CC1 | / | / | / | 11.8 | / | / | /
N#Cc1c(NC(=O)CN2CCN(S(=O)(=O)c3ccc4c(c3)OCCO4)CC2)sc2c1CCC2 | -8.4 | 53.4* | 26.4 | 1.9 | 16.4 | -2.7 | / | Hck-Nef confirm=i
Clc1ccc(/C=C\c2nccc3c2[nH]c2ccccc23)cc1 | 60.0 | 34.3 | -0.8 | 27.9* | 12.0 | 22.1 | 8.61*
Cc1[nH]c2ccccc2c1C(=O)C(=O)N1CCN(c2cccc(Cl)c2)CC1 | / | / | / | -0.2 | / | / | /
CCN(C(=O)c1c(C)cc(=O)oc1C)c1ccc2c(c1)OCO2 | -3.4 | -2.3 | -5.4 | 17.3* | 12.2 | 3.8 | >50
Cc1ccc(C)c(NC(=S)NCCCN2CCOCC2)c1 | -5.5 | 0.8 | -4.8 | -2.1 | -9.6 | 0.4 | /
CCN(CC)Cc1c(O)ccc2c(C)c(CC(=O)OC)c(=O)oc12 | 80.2* | 73.2* | -30.9 | 31.6* | 8.6 | 116.8* | 13.6*
COc1ccc(CCn2c(=S)[nH]c3cc(C(=O)NCc4ccco4)ccc3c2=O)cc1OC | -2.6 | 75.4* | -8.6 | -3.7 | 76.7* | 0.8 | / | Hck-Nef confirm=+
Cc1cccc(N2CCN(C(=O)C3COc4ccccc4O3)CC2)c1C (stereo not given) | -3.5 | 0.7 | -8.1 | 25.7* | -1.2 | 1.0 | >50
CCCc1cc(=O)oc2c(CN3CCCC3)c(O)c(Cl)cc12 | 159.8* | 116.3* | -35.5 | 61.6* | / | 98.1* | 27.2* | Hck-Nef confirm=i
CC(=O)OCC1=C(C(=O)O)N2C(=O)C(NC(=O)CCn3nc(C)c(Cl)c3C)C2SC1 (stereo not given) | -0.7 | 9.7 | 0.6 | 5.4 | -5.7 | 1.9 | /
Cc1cccc(C(=O)N/N=C/c2coc3ccccc3c2=O)c1 | / | / | / | -0.4 | / | / | /
Cc1ccc(Cn2c(=N)c(C(=O)NC3CCCC3)cc3c(=O)n4ccccc4nc32)cc1 | / | / | / | -0.7 | / | / | /
O=C(COC(=O)/C(=C/c1cccs1)c1cccs1)NC(c1ccccc1)c1ccccc1 | 1.2 | 3.5 | 7.5 | 3.5 | -18.2 | -1.6 | /
N#C/C(=C(/O)COC(=O)c1ccc(Cl)c(S(=O)(=O)N2CCOCC2)c1)c1nc2ccccc2[nH]1 | 5.8 | 4.6 | -7.6 | 2.9 | 4.0 | 2.8 | /
O=S(=O)(c1ccc(NC(=S)NN=C2CCCCC2)cc1)N1CCOCC1 | 4.3 | -0.6 | -5.5 | 4.9 | -17.2 | 5.5 | /
O=C1C=C(Nc2ccc(Cl)cc2Cl)CC(c2ccco2)C1 (stereo not given) | 2.8 | 8.7 | -7.4 | 24.3* | 1.1 | 1.3 | >50
Cc1c(Cc2ccccc2)c(=O)n2c([nH]c3ccccc32)c1C#N | 2.1 | 24.9 | -5.9 | 8.6 | -0.2 | -2.2 | /
CCC1=NN(C(=O)CCc2ccc3c(c2)OCO3)C(O)(C(F)(F)F)C1 (stereo not given) | 3.4 | 18.7 | 2.9 | -0.3 | -2.0 | -5.4 | /
Cc1c(Br)c(=O)oc2c(Br)c(O)ccc12 | 86.1* | 71.3* | -6.6 | 3.0 | 1.5 | 20.8 | / | Hck-Nef confirm=i
SMILES | Runt-SMMHC FRET | Hck Nef HTS | TbHK1 inh | RanGTP-Impb inh | 14-3-3 Bad inh | Runt-CBFb FRET | YIC FRET counter | others
O=C(Oc1ccc2c3c(c(=O)oc2c1)CCCC3)c1ccco1 | 165.5* | 31.9 | -13.7 | 16.6* | -2.4 | 129.6* | 19.6*
CCCc1cc(=O)oc2c(C)c(OC(C)C(=O)NCCN3CCOCC3)ccc12 (stereo not given) | / | / | / | 3.0 | / | / | /
CCC(C)(C(=O)NC1CCCCC1)N(C(=O)CNC(=O)c1ccccc1)c1c(C)n(C)n(-c2ccccc2)c1=O (stereo not given) | -2.4 | -0.3 | 0.1 | 3.7 | -1.4 | 0.2 | /
CC1CCN(CC(=O)NCCc2ccc(F)cc2)CC1 | -3.4 | 15.5 | -1.0 | 0.3 | 41.0 | 0.9 | /
Cc1ccc(OCc2nnc(SCC(=O)CC(=O)Nc3ccccc3)o2)cc1 | 2.9 | 1.3 | -4.5 | 26.6* | -7.1 | -3.5 | >50
C=CCNC(=O)c1cccc(OC2CCN(CC(C)(C)C)CC2)c1 | / | / | / | 18.5* | / | / | >50
Cc1c(CCC(=O)NC2CC2)c(=O)oc2c(C)c(O)ccc12 | / | / | / | 27.1* | / | / | 19.9*
COc1ccc(/C=C2\SC(=S)N(CC(=O)OCC(=O)Nc3ccc(C)cc3Cl)C2=O)cc1 | -30.6 | 9.4 | -6.0 | 18.1* | -3.3 | -11.5 | >50
O=c1cc(N2CCC3(CC2)OCCO3)[nH]c(=O)n1-c1ccc(Br)cc1 | 2.0 | 6.5 | -1.4 | 16.8* | -8.4 | -0.3 | >50
O=C1NC(=S)S/C1=C\c1ccc2ccccc2c1 | / | / | / | -5.7 | / | / | /
Cc1cc(C)cc(SCc2noc(C(=O)NCCC(C)C)c2C(=O)NCCC(C)C)c1 | / | / | / | 2.4 | / | / | /
CCc1ccc(C2C3=C(CC(C)(C)CC3=O)Nc3c2c(=O)[nH]c2nc(C)nn32)cc1 (stereo not given) | / | 0.5 | -10.2 | 39.8* | -14.6 | 61.9* | 7.12*
COc1cc2c(cc1OC)CN(Cc1cc(=O)oc3cc(C)c(Cl)cc13)CC2 | -41.2 | 7.2 | 13.5 | 23.4* | 13.5 | -17.9 | >50
COc1ccc(CCn2c(=N)c(C(=O)NCC3CCCO3)cc3c(=O)n4cccc(C)c4nc32)cc1 (stereo not given) | / | / | / | 28.9* | / | / | 13.8*
CCCN=C1N/C(=C\c2ccco2)C(=O)N1c1ccccc1 | -35.6 | 25.5 | -29.5 | -3.5 | -11.2 | -3.8 | /
CCCOc1ccc(C2C(C(=O)OC)=CN(CCOC)C=C2C(=O)OC)cc1 | / | 55.5* | -4.3 | 25.5* | -13.7 | 88.0* | 16.7*
CCCCN(CC)C(=O)c1cc2c(=O)n3cccc(C)c3nc2s1 | / | / | / | -1.6 | / | / | /
COc1ccc2c(CC#N)c[nH]c2c1 | -6.2 | 1.0 | 2.2 | 30.7* | -13.8 | -1.2 | >50
C=CCN1C(=O)/C(=C\c2ccc(OC(=O)c3ccco3)c(OC)c2)SC1=S | -7.8 | -31.5 | -15.6 | 18.7* | -13.8 | -4.8 | >50
Cc1ccc(N2CCN(S(=O)(=O)N3CCOCC3)CC2)cc1C | 0.4 | -0.5 | -2.0 | -3.6 | 6.1 | -0.2 | /

Compound activity as filed in PubChem.
